# GPR7 antagonist: GPR7 receptor antagonists, primary screen, cell-based, fluorescence, single concentration | Neuropeptides B/W receptor type 1 (Homo sapiens), P48145 | GPR7-expressing cells, fluorescence antagonist assay | inhibition, % at 4.4 µM | hit rate 1.1% among 290,000; in the data active = inhibition above about 16%, passing the limit was not always enough;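 also: cells stimulated with the agonist NPW; 0% = agonist with vehicle and 100% = vehicle without agonist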
# OX1R antag-1: OX1R (HCRTR1) antagonists, primary screen, fluorescence, CHO/OX1R cells, Fluo-8 calcium, orexin A; AID 434989, 2010; inhibition, % at 5 µM; Fluo-8 calcium fluorescence; hit rate 0.43% among 330,000; Orexin/Hypocretin receptor type 1 (Homo sapiens), O43613;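 active = inhibition above its plate's threshold, mean inhibition of all tested compounds on the plate plus 3 SD, cut at about 37% in these data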;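 also: 0% = orexin A challenge wells and 100% = SB-334867-A antagonist wells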
# Target sequence (O43613 whole entry, looked up): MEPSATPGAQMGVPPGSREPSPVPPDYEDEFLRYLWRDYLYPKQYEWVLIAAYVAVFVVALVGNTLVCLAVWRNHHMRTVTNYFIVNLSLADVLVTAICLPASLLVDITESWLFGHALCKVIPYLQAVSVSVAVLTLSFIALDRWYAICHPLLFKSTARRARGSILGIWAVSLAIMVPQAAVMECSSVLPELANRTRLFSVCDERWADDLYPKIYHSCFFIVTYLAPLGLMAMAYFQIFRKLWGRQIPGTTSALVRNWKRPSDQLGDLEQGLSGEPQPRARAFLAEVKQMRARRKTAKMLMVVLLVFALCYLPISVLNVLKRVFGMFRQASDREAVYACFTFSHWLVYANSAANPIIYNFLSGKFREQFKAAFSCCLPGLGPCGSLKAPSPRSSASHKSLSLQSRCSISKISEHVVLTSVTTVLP
# OX1R antag-2: antagonists of human orexin 1 receptor (OX1R) | hit rate 1.8% among 330,000 | AID 485270, 2010 | inhibition, % at 6.6 µM | OX1R-expressing cells, FRET antagonist read-out; in the data active = inhibition mostly above about 38%, no sharp cut-off; inactive = mostly below about 40%;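 also: 0% = agonist challenge alone and 100% = reference antagonist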
# CHO parental Ca: ATP-evoked calcium signal inhibitors, parental CHO, primary screen, counter-screen for OX1R antagonist project, cell-based, fluorescence, Fluo-8 calcium dye | parental CHO-K1, ATP-induced calcium, Fluo-8 fluorescence | inhibition, % at 5.6 µM | hit rate 0.63% among 330,000;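 active = inhibition above that plate's mean sample inhibition plus 3 SD, cut at about 26% in these data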;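 also: 0% = ATP-challenged DMSO wells and 100% = DMSO wells without ATP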
#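 Assay system: untransfected parental CHO cell line. Also added: ATP agonist challenge. Dosing: one dose, 5.6 µM nominal. Measured by: Fluo-8 fluorescence. Read-out: % inhibition. Benchmarks: ATP wells versus no-ATP DMSO wells. Repeats: no replicates.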
# MPTP inh: mitochondrial permeability transition pore inhibitors, primary screen, biochemical, isolated mouse mitochondria, absorbance | Ca2+ swelling absorbance, 30 min | inhibition, % at 10 µM | hit rate 1.4% among 360,000;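 active = inhibition of 50% or more, scaled per plate between neutral and stimulator controls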;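 also: 0% = DMSO wells given calcium and 100% = 1 mM EGTA wells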
# * marks the source's active call; other numbers are inactive results; . = not tested or not shown. In the library only some 3.8% were active in any assay of this set; here they are far more common.
SMILES,GPR7 antagonist,OX1R antag-1,OX1R antag-2,CHO parental Ca,MPTP inh
N#Cc1ccccc1Sc1ccccc1C(=O)Nc1ccc2ccccc2c1,7,3,58*,2,4
C=C(C)C(=O)OCC(O)COc1ccc(C(C)(C)c2ccc(OCC(O)COC(=O)C(=C)C)cc2)cc1 (stereo not given),.,25,20,57*,-3
N#Cc1nc(Cc2ccccc2)oc1NCc1cccnc1,-3,-14,10,-11,6
O=C1NC(=Nc2ccccc2)S/C1=C\c1cccn1-c1ccccc1,17,17,60*,-2,0
Cc1cc(C)c(NC(=O)CNC(=O)COC(=O)Cc2ccccc2C)c(C)c1,.,-13,-1,-16,-2
CCOC(=O)/C=c1\s/c(=C(\C#N)C(=O)NC)n(-c2ccccc2)c1=O,-14,-11,40,-4,0
Cc1cc(C)n(-c2nc(Nc3ccccc3C(F)(F)F)nc(-n3nc(C)cc3C)n2)n1,1,62*,60,42*,-7
Cc1c(C(=O)N2CCOCC2)sc2nc(-c3ccccc3)cn12,-7,-13,16,-3,1
C=CCN(CC=C)Cc1cc(=O)oc2cc(C)cc(C)c12,.,.,.,.,0
COc1ccccc1/C=C/C(=O)OCC(=O)c1c[nH]c2ccccc12,.,18,42*,-10,0
COc1ccc(-c2nnc(SCC(=O)c3ccc(O)cc3O)o2)cc1,2,-11,23,0,2
CN(c1cccc(NC(=O)Nc2cccc(Cl)c2)c1)S(C)(=O)=O,10,72*,98*,73*,6
CN1CCN(c2ccc([N+](=O)[O-])cc2S(=O)(=O)N2CCOCC2)CC1,3,-13,94*,1,-1
CS(=O)(=O)Nc1ccccc1C(=O)OCC(=O)N1CCC(c2ccccc2)=N1,.,8,63*,-4,0
N#Cc1cc2c(nc1SCc1ccc(Cl)nc1)CCCCC2,-13,-32,15,-25,0
Cn1c2ccccc2c2c(=O)oc3ccccc3c21,.,25,61*,-6,0
CCc1noc(C)c1C(=O)NCCN1C(=O)S/C(=C\c2ccc(OC)cc2)C1=O,.,-3,58*,23,4
CCOc1ccc(NS(=O)(=O)c2cc(C(=O)N3CCCC3)ccc2Cl)cc1,.,-37,14,-27,0
COC(=O)c1ccc(COC(=O)C(NC(=O)Cc2ccccc2)C(C)C)cc1 (stereo not given),.,.,.,.,1
COCCCn1c(=O)c2ccccc2n(Cc2cc(C(=O)OC)ccc2OC)c1=O,8,-2,19,1,-3
N#Cc1cc([N+](=O)[O-])ccc1NC(=O)COC(=O)C12CC3CC(CC(C3)C1)C2,-9,-26,33,-10,.
O=C(CN1C2=NCCCN2c2ccccc21)c1cccc(Br)c1,1,-12,-3,-6,0
COc1ccccc1N(CC(=O)NC(C)C)S(=O)(=O)c1cccs1,-10,-15,8,-7,1
CCCn1c(C)cc(/C=C(\C#N)C(=O)OCC(=O)N(CC)c2c(N)n(Cc3ccccc3)c(=O)[nH]c2=O)c1C,.,.,.,.,0
CN1/C(=C\C=C2/SC(=S)NC2=O)C(C)(C)c2ccccc21,20,99*,20,95*,23
SMILES,GPR7 antagonist,OX1R antag-1,OX1R antag-2,CHO parental Ca,MPTP inh
O=C(NCC1CCCN1S(=O)(=O)c1cccs1)c1ccc([N+](=O)[O-])cc1 (stereo not given),.,-23,22,-15,-1
COc1ccc(Cl)cc1C(=O)NNC(=O)CSc1nncn1C,.,-16,6,-8,0
CCCCOc1ccccc1C1CC(=O)NC2=C1C(=O)CCC2 (stereo not given),20*,-1,8,-32,2
NC(=O)[C@@H]1CCCCNc2c(I)cc([N+](=O)[O-])cc2C(=O)N[C@@H](CCC(=O)O)C(=O)N[C@@H](CO)C(=O)N1,0,0,41,-8,-4
COCCn1c(Br)nc2c1c(=O)n(C)c(=O)n2C,-5,-18,20,-11,0
Cn1cnc2ccc([N+](=O)[O-])cc2c1=O,-1,-13,75*,-7,0
CNC(=O)C[C@H]1C(=O)N(c2ccccc2)C[C@@H]1CSC,.,.,.,.,-1
COc1ccc(/C=C2\Oc3ccccc3C2=O)cc1,.,1,22,-10,8
Cc1ccccc1CS(=O)(=O)c1nnc([C@H](Cc2ccccc2)NC(=O)OC(C)(C)C)o1,0,34,1,51*,-2
COc1cccc(/C=N/Nc2snc(SC)c2C#N)c1,-4,4,67*,-7,2
Cc1cc(C)cc(N(CC(=O)Nc2ccccc2)C2=NC3CS(=O)(=O)CC3S2)c1 (stereo not given),-3,5,61*,-12,-1
CCCCNC(=O)C1Cc2cc(S(=O)(=O)N3CCCC3)ccc2N1C(C)=O (stereo not given),-15,-13,-2,-5,0
CCOc1ccc(N(C)S(=O)(=O)c2cc(-c3cc(C)no3)ccc2CC)cc1,6,43*,17,64*,0
CCOC(=O)C1CCN(C2=C(NS(=O)(=O)c3ccc(Br)cc3)C(=O)c3ccccc3C2=O)CC1,-9,-41,75*,-33,2
Cc1cc(C)c(C#N)c(SCc2[nH]nc3c2C(c2ccc(F)cc2)C(C#N)=C(N)O3)n1 (stereo not given),16,-33,75*,-17,9
CC(C)C(NS(=O)(=O)c1ccc2c(c1)Cc1cc(S(=O)(=O)NC(C(=O)O)C(C)C)ccc1-2)C(=O)O (stereo not given),-10,-11,15,-13,0
CC1C(=O)N2CCCc3cc(S(=O)(=O)N(C)c4ccccc4)cc1c32 (stereo not given),9,-23,8,-24,0
Cc1ccc(C(=O)Nc2ccccc2C(=O)NC(Cc2c[nH]c3ccccc23)C(=O)O)cc1 (stereo not given),-2,-20,50*,-20,1
Cc1ccc([N+](=O)[O-])cc1NC(=S)NC(=O)C(C)(C)C,-3,-20,14,-18,0
O=C(COC(=O)C1c2ccccc2Oc2ccccc21)Nc1ccc2c(c1)OCO2,-8,4,19,-7,-15
C=CCN1C(=Nc2cccnc2)SCC1(O)c1ccc(C)cc1 (stereo not given),24,19,29,37*,.
CC(=O)SCC(Cc1ccccc1)C(=O)NCC(=O)OCc1ccccc1 (stereo not given),15,-7,22,-11,.
O=C(O)c1ccc(OCC(O)Cn2c3ccccc3c3ccccc32)cc1 (stereo not given),-5,32,13,38*,2
CC(C)Oc1ccccc1/C=N/NC(=O)c1ccc(F)cc1,4,-12,13,1,0
CCOC(=O)C1CCCN(C(=O)CCc2nnc(-c3ccc(C(C)=O)s3)o2)C1 (stereo not given),-3,-14,42*,-11,0
COc1ccc(NC(=O)CSc2ccc3ccccc3c2)cc1S(=O)(=O)N1CCCCC1,-1,-12,26,0,6
COc1cc2c(cc1NC(=O)COC(=O)[C@@H](NS(=O)(=O)c1ccccc1)C(C)C)oc1ccccc12,-10,20,75*,-5,-30
O=C(Nc1cccc2cccnc12)c1ccc(Br)o1,-11,9,75*,-16,1

# Bioassay records from PubChem.
